Lipid droplet: inhibitors of hepatocyte lipid droplet formation, primary screen, imaging, high-throughput imaging, BODIPY stain; 240,000 tested, 0.4% active; inhibition, % at 6.5 µM; AID 1656, 2009; AML12 mouse hepatocytes, oleate lipid droplets;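 active = lipid droplet intensity inhibited by at least 50%, with more than 500 cells counted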
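Assay system: AML12 hepatocytes (mouse); Probe or stimulus: oleic acid at 100 µM to induce lipid droplet formation; Dosing: compound at 6.5 µM only; Schedule: compound with oleate, overnight; Detection: fluorescence imaging, 20x objective, two fields per well; Measure: % inhibition of lipid droplet signal.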
Tb hexokinase: Trypanosoma brucei hexokinase 1 inhibitors, primary screen, biochemical, G6PDH-coupled NADH absorbance, MLSCN library; hexokinase 1 [Trypanosoma brucei]; recombinant TbHK1, G6PDH-coupled NADH A340; inhibition, % at 10 µM; 220,000 tested, 0.11% active;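 active = inhibition of 50% or more in the single-dose primary screen; inactive = inhibition below 50%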
RBBP9 inh: human RBBP9 inhibitors, primary screen, biochemical, fluorescence polarization, FP-Rh probe, HTS; recombinant RBBP9; inhibition, % at 7.94 µM; 220,000 tested, 0.2% active; AID 1515, 2009;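 active = inhibition above the campaign mean of all tested compounds plus 3 SD, cut at about 14% in these data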;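 also: plate controls were DMSO wells with RBBP9 for no effect and wells lacking RBBP9 protein for full effect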
Target sequence (O75884 whole entry, looked up): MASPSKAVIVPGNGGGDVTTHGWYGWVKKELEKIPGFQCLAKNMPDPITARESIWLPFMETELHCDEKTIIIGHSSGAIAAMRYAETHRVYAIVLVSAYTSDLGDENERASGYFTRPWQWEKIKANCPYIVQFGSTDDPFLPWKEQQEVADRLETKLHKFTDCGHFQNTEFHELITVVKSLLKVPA
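system = RBBP9 protein | input = RBBP9 at 2.5 µM in dispensed solution, before mixing | measured by = fluorescence polarization (mP), excitation 525 nm, emission 598 nm | incubation = enzyme-compound preincubation 30 min, then probe labeling 45 min, 25 °C | buffer or medium = Tris-NaCl-Pluronic buffer, pH 8.0 | compound = single dose 7.94 µM | also added = FP-Rh probe, 375 nM dispensing solution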
TNF necrop inh: inhibitors of TNF-alpha triggered necroptosis, primary screen, cell-based, Jurkat FADD-/-, single concentration. Jurkat FADD-/- TNF necroptosis rescue, ATP luminescence, 24 h; 0 = TNF only, 100 = no-TNF cells. activation (protection from cell death), % at 10 µM. 220,000 tested, 0.068% active. AID 463075, 2010;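 active = activation, meaning protection from cell death, of at least 50% relative to plate controls; inactive = activation below 50%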;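 also: necroptosis triggered by 40 ng/mL TNF-alpha added together with compound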
PfM18AAP inh-1: PfM18AAP inhibitors, malaria aminopeptidase, primary screen, biochemical, QFRET, recombinant enzyme. M18 aspartyl aminopeptidase (Plasmodium falciparum 3D7). H-Glu-NHMec fluorogenic cleavage. inhibition, % at 7.35 µM. 290,000 tested, 1.2% active. AID 1822, 2009;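 active = inhibition above the campaign mean inhibition over all tested compounds plus 3 SD, cut at about 28% in these data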;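 also: 0% = plate median of test compound wells and 100% = 2 mM ZnCl2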
L929 necroptosis: inhibitors of zVAD-triggered necroptosis, primary screen, L929 cells. L929 zVAD necroptosis rescue, ATP luminescence, 24 h; with zVAD 60 µM. viability rescue, % at 10 µM. 220,000 tested, 0.38% active. AID 1377, 2008;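 active = activation, scaled between plate controls, above about 75%, limit read from the data; inactive = activation under that limit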;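 also: 0% = zVAD with DMSO and 100% = DMSO alone without zVAD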
PfM18AAP inh-2: PfM18AAP inhibitors, malaria aminopeptidase, confirmation, biochemical, QFRET, recombinant enzyme, triplicate. shares compounds with PfM18AAP inh-1. AID 2170, 2009. inhibition, % at 7.35 µM. H-Glu-NHMec fluorogenic cleavage. 2,400 tested, 28% active;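 active = mean inhibition over replicate wells above the hit cutoff set for the earlier primary screen, cut at about 29% in these data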;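 also: 0% = median of test compound wells and 100% = 2 mM ZnCl2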
CTSL1 counter: cathepsin L1 inhibitors, retest, confirmation, counter-screen for PFM18AAP inhibitor project, biochemical, QFRET, triplicate | shares compounds with PfM18AAP inh-1 | purified cathepsin L1, Z-Leu-Arg-MCA fluorescence | inhibition, % at 5.96 µM | 2,400 tested, under 10 active;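 active = average inhibition across replicates above the hit cutoff set in the earlier primary screen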;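 also: 0% = median of test compound wells and 100% = Z-Phe-Ala-diazomethylketone 1 µM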
Target sequence (P07711 whole entry, looked up): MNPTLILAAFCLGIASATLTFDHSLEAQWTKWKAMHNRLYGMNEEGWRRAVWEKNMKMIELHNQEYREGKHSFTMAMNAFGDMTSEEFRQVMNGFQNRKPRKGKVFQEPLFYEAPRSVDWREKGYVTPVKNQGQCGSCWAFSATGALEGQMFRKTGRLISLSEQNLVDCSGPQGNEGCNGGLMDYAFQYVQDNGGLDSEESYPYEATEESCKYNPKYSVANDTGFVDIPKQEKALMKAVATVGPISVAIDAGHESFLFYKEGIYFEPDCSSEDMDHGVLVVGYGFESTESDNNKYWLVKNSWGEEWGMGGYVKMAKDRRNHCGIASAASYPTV
* marks the source's active call; other numbers are inactive results; · = not tested or not shown. A selection: hits, their analogues and other compounds. The true share with any hit is near 2%.

SMILES	Lipid droplet	Tb hexokinase	RBBP9 inh	TNF necrop inh	PfM18AAP inh-1	L929 necroptosis	PfM18AAP inh-2	CTSL1 counter
CC(C)(C)c1ccc(O)c(N)c1	·	-7	-9	-1	46*	0	76*	-3
BrC(=C\c1ccccc1)/C=N/n1cnnc1	-12	-24	-3	2	68*	56	61*	4
CCOC(=O)Cc1csc(SCn2nnc3ccccc3c2=O)n1	-15	-5	-2	2	-4	1	·	·
Oc1ccc(/C=N/Nc2ccc(Cl)nn2)c(O)c1O	4	·	·	·	65*	·	49*	-1
Cc1cccc(/C=C/C(=O)c2cc(Br)ccc(=O)c2O)c1	1	-9	1	-14	49*	0	-21	4
Cc1ccc(O)c(N=CC2=C(O)c3ccccc3C2=O)c1	·	-11	-14	-16	71*	2	-15	5
CCOC(=O)NC1(NC(C)C)Oc2ccccc2O1	-8	0	10	-6	80*	1	-2	-5
CN(C)C1C(=O)c2ccccc2C1=O	24	-14	-4	2	-3	1	·	·
CCN1CCN(C(=S)c2ccc(OC)cc2)CC1	-7	-6	-4	1	45*	0	13	1
COc1cccc(C(=O)Oc2ccc(/C=N/NC(=O)c3ccncc3)cc2OC)c1	6	·	·	·	-2	·	·	·
COc1cc(/C=N/Nc2ccc(S(N)(=O)=O)cc2[N+](=O)[O-])cc(OC)c1O	19	-20	9	-5	45*	1	13	3
CCC(C)(C(=O)NC1CCCCC1)N(Cc1ccco1)C(=O)CNC(=O)c1ccccc1 (stereo unspecified)	-12	5	-12	-1	-5	0	·	·
O=C1CC(=O)Nc2cc(S(=O)(=O)N3CCN(c4ccc([N+](=O)[O-])cc4)CC3)ccc2N1	11	·	·	·	8	·	·	·
CCOC(=O)CNC(=O)CSc1nnc(-c2ccco2)n1Cc1ccco1	·	7	-2	0	8	0	·	·
CCn1c(=S)sc2c(=O)n(CC(=O)Nc3ccc(OC)c(Cl)c3)c(C)nc21	8	·	·	·	1	·	·	·
CCOc1ccc(N2C(=O)Nc3ccccc3C2(O)C(=O)N2CCN(c3ccccn3)CC2)cc1 (stereo unspecified)	-12	4	-1	1	4	0	·	·
Cc1cc(C)c2nc(NNC(=O)c3ccc(S(=O)(=O)N4CCc5ccccc5C4)cc3)sc2c1	-9	7	-6	-22	36*	·	-45	3
Cc1ccc2sc(C)[n+](CCO)c2c1	-35	-1	-5	0	37*	0	-5	2
O=C(Nc1cc(S(=O)(=O)N2CCOCC2)ccc1N1CCCC1)c1ccc2c(c1)S(=O)(=O)c1ccccc1C2=O	0	-4	-2	-1	-2	1	·	·
Cc1cc(C)c2c(=O)n(CC(=O)Nc3cccc(Cl)c3C)sc2n1	-1	16	-7	-4	63*	0	41*	3
COC(=O)COc1ccc(C)cc1-n1nc2ccccc2n1	11	6	-11	0	38*	0	-39	-5
N#CC1=C(N)Oc2n[nH]c(-c3ccccc3)c2C1c1cccnc1 (stereo unspecified)	-3	-5	2	-3	4	1	·	·
Cc1cc(C)n2nc(SCN3C(=O)c4ccccc4C3=O)nc2n1	·	-7	-1	-1	77*	0	-42	3
OC(Cn1cnnc1)c1ccccc1 (stereo unspecified)	·	·	·	·	79*	·	76*	-3
O=C(Nc1ccc(F)c(Cl)c1)Nn1cnnc1	-2	·	·	·	76*	·	60*	-1
SMILES	Lipid droplet	Tb hexokinase	RBBP9 inh	TNF necrop inh	PfM18AAP inh-1	L929 necroptosis	PfM18AAP inh-2	CTSL1 counter
CC(=O)N(C(C)=O)S(=O)(=O)c1ccc(N=NN2CCOCC2)cc1	-19	1	1	1	0	1	·	·
O=C(Cc1nnc(NC(=O)c2ccccc2)s1)N/N=C\c1ccc(O)c(O)c1	11	·	·	·	57*	·	38*	0
O=c1[nH]c2ccccc2c(O)c1O	-3	38	16*	-2	46*	1	5	-3
O=C(Cc1csc(N2CCOCC2)n1)N/N=C/c1ccc(O)c(O)c1O	-2	7	-2	-2	47*	3	16	-3
Cc1noc(C)c1C(=O)NCCc1c(C)[nH]c2ccccc12	16	·	·	·	-11	·	·	·
O=c1oc2ccccc2nc1/C=C(O)/C=C/c1ccc(F)cc1	-1	4	-10	11	16	14	·	·
O=C(NC(=S)Nc1cc(C(F)(F)F)ccc1Cl)c1ccccc1	·	-8	-6	-1	14	0	·	·
Clc1cnc(N/N=C/c2ccco2)c(Cl)c1	-38	-17	-3	19	47*	0	-29	-5
COc1ccccc1OCC(=O)Nn1c(=S)[nH]c2ncccc2c1=O	10	-4	-5	0	6	1	·	·
Oc1c(Br)cc(/C=N/Nc2ccc(Cl)nn2)cc1Br	-4	·	·	·	34*	·	-18	0
O=C(NNC(=O)c1ccc[nH]1)Nc1cccc(C(F)(F)F)c1	4	-5	-4	2	53*	1	22	-5
COCC1CCCCC1OS(N)(=O)=O (stereo unspecified)	-8	·	·	·	4	·	·	·
COC(=O)c1ccccc1NC(=O)C/C(C)=N/NC(=O)CC#N	8	1	2	0	38*	3	-47	6
O=c1[nH][nH]c(C(F)(F)F)c1C=Nc1ccccc1	·	1	1	-2	3	0	·	·
Fc1ccc(Cn2ccc(-c3cnc(-c4ccccc4)s3)n2)cc1	7	-12	-4	0	1	0	·	·
Cc1onc(-c2ccccc2Cl)c1C(=O)OCC(=O)N1CCCc2ccccc21	·	-2	-2	1	-2	-1	·	·
CC(C)C(=O)Nc1ccc(-c2nc3ccccc3c(=O)o2)cc1	18	-7	-4	0	-15	1	·	·
O=C(CN(C(=O)CCC(=O)Nc1nccs1)c1ccc(F)cc1)NCc1ccccc1	1	·	·	·	2	·	·	·
